Measurements taken from ChEMBL document CHEMBL4138274, “Multiflorumisides A-G, Dimeric Stilbene Glucosides with Rare Coupling Patterns from the Roots of Polygonum multiflorum” (J Nat Prod, 2018).

Columns and labels:
RAW264.7 [1] = assay: Cytotoxicity against LPS-stimulated mouse RAW264.7 cells assessed as effect on cell viability at 20 uM after 48 hrs by MTT assay; type: cell-based; conditions: raw264.7, 48 h
Method in brief: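 Viability by MTT on RAW264.7 cells seeded at 4 × 10^4 per well and held 2 h at 37 °C in humidified 5% CO2. Cells were then treated for 48 h at 37 °C with LPS (200 ng/mL) together with serially diluted test compound.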

RAW264.7 [2] = assay: Antiinflammatory activity in mouse RAW264.7 cells assessed as inhibition of LPS-stimulated nitric oxide production at 20 uM after 48 hrs by Griess assay relative to control; type: functional; conditions: RAW264.7, 48 h
Method in brief: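 RAW264.7 cells seeded at 4 × 10^4 per well, held 2 h at 37 °C in humidified 5% CO2, then exposed to LPS (200 ng/mL) plus serially diluted test compound for 48 h at 37 °C. Supernatant was mixed 1:1 with Griess reagent, incubated 15 min, and absorbance read at 540 nm as a nitrite measure.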

For `OC[C@H]1O[C@@H](Oc2c(O)cc(O)cc2[C@H]2[C@H](c3ccc(O)cc3)c3c(O)cc(O)c(O[C@@H]4O[C@H](CO)[C@@H](O)[C@H](O)[C@H]4O)c3C[C@H]2c2ccc(O)cc2)[C@H](O)[C@@H](O)[C@@H]1O`, the Activity (RAW264.7 [1]) was “Non-Toxic”.
For `OC[C@H]1O[C@@H](Oc2c(O)cc(O)cc2[C@H]2[C@H](c3ccc(O)cc3)[C@H](c3cc(O)cc(O)c3O[C@@H]3O[C@H](CO)[C@@H](O)[C@H](O)[C@H]3O)[C@H]2c2ccc(O)cc2)[C@H](O)[C@@H](O)[C@@H]1O`, the Activity (RAW264.7 [1]) was “Non-Toxic” and the inhibition at 20 µM (RAW264.7 [2]) was 22.4%.
With `OC[C@H]1O[C@@H](Oc2c(O)cc(O)cc2[C@@H]2[C@@H](c3ccc(O)cc3)[C@H](c3ccc(O)cc3)[C@H]2c2cc(O)cc(O)c2O[C@@H]2O[C@H](CO)[C@@H](O)[C@H](O)[C@H]2O)[C@H](O)[C@@H](O)[C@@H]1O` the Activity (RAW264.7 [1]) was “Non-Toxic” and the inhibition at 20 µM (RAW264.7 [2]) was 22%.
In the case of `OC[C@H]1O[C@@H](Oc2c(O)cc(O)cc2[C@@H]2[C@@H](c3ccc(O)cc3)c3c(O)cc(O)c(O[C@@H]4O[C@H](CO)[C@@H](O)[C@H](O)[C@H]4O)c3C[C@H]2c2ccc(O)cc2)[C@H](O)[C@@H](O)[C@@H]1O`, the Activity (RAW264.7 [1]) is reported as “Non-Toxic”.
For `OC[C@H]1O[C@@H](Oc2c(O)cc(O)cc2[C@@H]2[C@@H](c3ccc(O)cc3)[C@@H](c3ccc(O)cc3)[C@@H]2c2cc(O)cc(O)c2O[C@@H]2O[C@H](CO)[C@@H](O)[C@H](O)[C@H]2O)[C@H](O)[C@@H](O)[C@@H]1O`, the Activity (RAW264.7 [1]) was “Non-Toxic” and the inhibition at 20 µM (RAW264.7 [2]) was 16.8%.
For `OC[C@H]1O[C@@H](Oc2c(O)cc(O)cc2[C@H]2[C@H](c3ccc(O)cc3)[C@@H](c3cc(O)cc(O)c3O[C@@H]3O[C@H](CO)[C@@H](O)[C@H](O)[C@H]3O)[C@@H]2c2ccc(O)cc2)[C@H](O)[C@@H](O)[C@@H]1O`, the Activity (RAW264.7 [1]) was “Non-Toxic” and the inhibition at 20 µM (RAW264.7 [2]) was 16.7%.
In the case of `OC[C@H]1O[C@@H](Oc2c(O)cc(O)cc2[C@H]2[C@@H](c3ccc(O)cc3)c3c(O)cc(O)c(O[C@@H]4O[C@H](CO)[C@@H](O)[C@H](O)[C@H]4O)c3C[C@@H]2c2ccc(O)cc2)[C@H](O)[C@@H](O)[C@@H]1O`, the Activity (RAW264.7 [1]) is reported as “Non-Toxic”.
Molecule `C[C@@H]1C[C@H]2[C@@H]3CCC4=CC(=O)C=C[C@]4(C)[C@@]3(F)[C@@H](O)C[C@]2(C)[C@@]1(O)C(=O)CO` [DEXAMETHASONE] has an inhibition at 20 µM (RAW264.7 [2]) of 60.9%.
